Data published in ChEMBL document CHEMBL4257503, “N-Acetyl-3-aminopyrazoles block the non-canonical NF-kB cascade by selectively inhibiting NIK” (Medchemcomm, 2018).
Calls of active or inactive are those of the source. The rule behind the calls is not given here.

Tests used:
[1] = target: Tyrosine-protein kinase SYK (Homo sapiens, UniProt P43405); assay: Inhibition of SYK (unknown origin)
[2] = target: Mitogen-activated protein kinase kinase kinase kinase 2 (Homo sapiens, UniProt Q12851); assay: Inhibition of MAP4K2 (unknown origin)
Chain of Mitogen-activated protein kinase kinase kinase kinase 2 (Q12851 whole entry, the tested form may be a part): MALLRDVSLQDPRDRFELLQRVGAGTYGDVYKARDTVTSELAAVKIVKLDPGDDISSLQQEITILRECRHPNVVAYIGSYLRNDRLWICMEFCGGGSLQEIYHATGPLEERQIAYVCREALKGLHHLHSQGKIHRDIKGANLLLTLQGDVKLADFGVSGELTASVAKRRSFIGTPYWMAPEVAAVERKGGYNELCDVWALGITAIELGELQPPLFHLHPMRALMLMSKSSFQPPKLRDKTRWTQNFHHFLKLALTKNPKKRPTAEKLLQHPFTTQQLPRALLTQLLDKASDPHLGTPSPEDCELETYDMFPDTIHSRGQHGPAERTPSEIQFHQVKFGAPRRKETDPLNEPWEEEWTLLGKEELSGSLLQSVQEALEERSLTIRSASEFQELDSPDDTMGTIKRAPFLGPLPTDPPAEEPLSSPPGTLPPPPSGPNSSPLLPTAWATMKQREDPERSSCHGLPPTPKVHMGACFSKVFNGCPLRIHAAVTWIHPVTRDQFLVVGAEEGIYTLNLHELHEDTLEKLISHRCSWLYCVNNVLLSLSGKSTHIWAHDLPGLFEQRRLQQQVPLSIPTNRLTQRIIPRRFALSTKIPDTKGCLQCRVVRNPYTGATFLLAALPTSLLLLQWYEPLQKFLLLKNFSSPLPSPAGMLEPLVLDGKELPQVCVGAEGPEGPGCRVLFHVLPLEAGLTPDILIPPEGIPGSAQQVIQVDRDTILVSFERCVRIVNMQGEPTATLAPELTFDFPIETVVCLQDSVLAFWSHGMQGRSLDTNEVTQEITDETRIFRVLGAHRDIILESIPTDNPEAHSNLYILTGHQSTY

[3] = system: Mitogen-activated protein kinase kinase kinase 14 (Homo sapiens), Q99558 [S549D]; assay: Inhibition of human NIK kinase domain S549D mutant
Chain of Mitogen-activated protein kinase kinase kinase 14 (Homo sapiens), Q99558 [S549D] (Q99558 whole entry S549D, the tested form may be a part): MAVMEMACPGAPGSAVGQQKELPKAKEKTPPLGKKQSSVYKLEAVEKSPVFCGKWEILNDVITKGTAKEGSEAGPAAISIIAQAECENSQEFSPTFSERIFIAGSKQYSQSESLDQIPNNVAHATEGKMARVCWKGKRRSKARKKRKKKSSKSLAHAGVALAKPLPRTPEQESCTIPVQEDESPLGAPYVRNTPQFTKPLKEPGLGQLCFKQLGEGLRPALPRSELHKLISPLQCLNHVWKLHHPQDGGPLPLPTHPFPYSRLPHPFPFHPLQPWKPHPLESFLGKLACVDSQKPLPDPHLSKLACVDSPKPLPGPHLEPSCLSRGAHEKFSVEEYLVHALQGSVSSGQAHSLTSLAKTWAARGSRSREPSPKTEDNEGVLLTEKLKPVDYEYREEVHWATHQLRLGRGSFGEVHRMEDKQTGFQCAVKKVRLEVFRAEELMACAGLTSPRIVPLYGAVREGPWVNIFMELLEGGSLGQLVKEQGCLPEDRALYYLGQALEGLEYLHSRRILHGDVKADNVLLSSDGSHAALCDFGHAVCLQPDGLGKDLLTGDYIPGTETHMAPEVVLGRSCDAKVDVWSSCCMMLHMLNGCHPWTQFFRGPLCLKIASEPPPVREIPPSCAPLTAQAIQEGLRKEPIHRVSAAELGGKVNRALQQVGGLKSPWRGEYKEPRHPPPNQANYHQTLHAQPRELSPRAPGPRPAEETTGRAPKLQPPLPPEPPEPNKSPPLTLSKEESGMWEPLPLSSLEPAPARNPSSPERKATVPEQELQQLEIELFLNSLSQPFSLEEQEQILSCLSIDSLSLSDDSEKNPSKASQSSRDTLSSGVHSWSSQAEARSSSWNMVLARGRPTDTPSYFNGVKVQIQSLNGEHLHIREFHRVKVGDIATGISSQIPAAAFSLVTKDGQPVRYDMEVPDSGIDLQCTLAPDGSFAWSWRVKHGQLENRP

[4] = target: Cyclin-dependent kinase 1/cyclin B1 (Homo sapiens, UniProt P06493); assay: Inhibition of CDK1/Cyclin B1 (unknown origin); assay type: protein-complex assay
[5] = target: Tyrosine-protein kinase JAK1 (Homo sapiens, UniProt P23458); assay: Inhibition of JAK1 (unknown origin)
Ephrin type-A receptor 6 = Ephrin type-A receptor 6 (Homo sapiens, UniProt Q9UF33); assay: Inhibition of EPHA6 (unknown origin)
[6] = target: Dual specificity protein kinase CLK1 (Homo sapiens, UniProt P49759); assay: Inhibition of CLK1 (unknown origin)
[7] = target: Tyrosine-protein kinase receptor UFO (Homo sapiens, UniProt P30530); assay: Inhibition of AXL (unknown origin)
[8] = target: Serine/threonine-protein kinase 4 (Homo sapiens, UniProt Q13043); assay: Inhibition of MST1 (unknown origin)
[9] = target: Mitogen-activated protein kinase kinase kinase 11 (Homo sapiens, UniProt Q16584); assay: Inhibition of MAP3K11 (unknown origin)
[10] = target: Dual specificity tyrosine-phosphorylation-regulated kinase 1A (Homo sapiens, UniProt Q13627); assay: Inhibition of DYRK1A (unknown origin)
[11] = target: Mitogen-activated protein kinase 14 (Homo sapiens, UniProt Q16539); assay: Inhibition of p38-alpha (unknown origin)
[12] = target: Serine/threonine-protein kinase pim-1 (Homo sapiens, UniProt P11309); assay: Inhibition of PIM1 (unknown origin)
[13] = target: Proto-oncogene tyrosine-protein kinase Src (Homo sapiens, UniProt P12931); assay: Inhibition of GST/His-tagged SRC (unknown origin)
Chain of Proto-oncogene tyrosine-protein kinase Src (P12931 2-536 limits assumed): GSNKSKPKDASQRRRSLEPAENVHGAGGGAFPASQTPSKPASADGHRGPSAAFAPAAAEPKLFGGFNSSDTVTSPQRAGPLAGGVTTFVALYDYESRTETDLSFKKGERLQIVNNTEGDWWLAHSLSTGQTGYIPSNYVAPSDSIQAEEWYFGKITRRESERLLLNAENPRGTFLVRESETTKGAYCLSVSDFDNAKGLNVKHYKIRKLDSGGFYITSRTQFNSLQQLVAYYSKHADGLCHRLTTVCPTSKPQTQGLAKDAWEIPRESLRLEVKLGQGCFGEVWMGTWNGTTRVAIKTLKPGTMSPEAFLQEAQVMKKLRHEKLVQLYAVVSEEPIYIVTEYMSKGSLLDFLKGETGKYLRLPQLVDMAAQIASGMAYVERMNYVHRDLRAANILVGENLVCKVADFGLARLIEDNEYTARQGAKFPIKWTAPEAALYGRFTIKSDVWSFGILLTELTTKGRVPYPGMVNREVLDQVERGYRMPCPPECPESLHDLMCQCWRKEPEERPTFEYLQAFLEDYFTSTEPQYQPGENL

[14] = target: Casein kinase I isoform alpha (Homo sapiens, UniProt P48729); assay: Inhibition of CK1-alpha1 (unknown origin)
[15] = target: Glycogen synthase kinase-3 beta (Homo sapiens, UniProt P49841); assay: Inhibition of GSK3-beta (unknown origin)
[16] = target: Maternal embryonic leucine zipper kinase (Homo sapiens, UniProt Q14680); assay: Inhibition of MELK (unknown origin)
[17] = target: Serine/threonine-protein kinase PAK 1 (Homo sapiens, UniProt Q13153); assay: Inhibition of PAK1 (unknown origin)
[18] = Stability in human liver microsomes at 1 uM in presence of NADPH cofactor; assay type: ADME, microsome; settings: read-out: Stability
[19] = target: T1, Inhibitor of nuclear factor kappa-B kinase subunit alpha (Homo sapiens, UniProt O15111); assay: Inhibition of recombinant full length human His-tagged IKKalpha expressed in baculovirus expression system using ERLLDDRHDSGLDSMKDEE peptide as substrate measured after 60 mins by ADP-Glo kinase assay
T1 sequence (O15111 whole entry): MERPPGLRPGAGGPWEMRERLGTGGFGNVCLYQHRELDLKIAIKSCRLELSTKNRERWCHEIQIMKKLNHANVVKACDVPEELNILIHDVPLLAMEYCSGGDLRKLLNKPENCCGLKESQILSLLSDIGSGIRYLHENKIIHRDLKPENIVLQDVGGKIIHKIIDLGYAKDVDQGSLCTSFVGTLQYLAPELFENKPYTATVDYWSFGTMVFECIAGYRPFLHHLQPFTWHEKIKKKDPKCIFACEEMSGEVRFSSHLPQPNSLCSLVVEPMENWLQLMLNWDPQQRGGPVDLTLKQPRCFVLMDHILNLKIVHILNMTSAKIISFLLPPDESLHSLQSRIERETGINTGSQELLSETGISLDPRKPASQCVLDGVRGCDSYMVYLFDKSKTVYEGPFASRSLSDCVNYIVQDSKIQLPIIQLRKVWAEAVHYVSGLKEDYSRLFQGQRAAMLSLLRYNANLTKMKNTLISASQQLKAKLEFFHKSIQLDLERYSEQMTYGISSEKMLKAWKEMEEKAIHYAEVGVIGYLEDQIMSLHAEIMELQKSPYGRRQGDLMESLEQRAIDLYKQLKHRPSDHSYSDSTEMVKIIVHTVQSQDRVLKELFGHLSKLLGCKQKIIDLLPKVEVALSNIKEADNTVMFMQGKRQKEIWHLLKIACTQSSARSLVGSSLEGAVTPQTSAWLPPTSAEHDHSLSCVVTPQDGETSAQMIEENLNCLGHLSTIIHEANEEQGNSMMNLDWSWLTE
Procedure, shortened: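 Recombinant human IKKα, peptide substrate 100 µM, enzyme 8 ng/µL, ATP 1 µM in Tris-HCl pH 7.5 buffer with MgCl2, MnCl2, DTT, Na3VO4, BSA; 25°C, 60 min; ADP-Glo luminescence. Ten concentrations 0.005–100 µM; IC50 by nonlinear regression; means ± SD of three independent experiments.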

[20] = target: Mitogen-activated protein kinase kinase kinase 14 (Homo sapiens, UniProt Q99558); assay: Inhibition of recombinant human full-length N-terminal GST-fused/His6-tagged NIK (M1 to P947 residues) expressed in Sf9 insect cells using AKDVDQGSLCTSFVGTLQY peptide as substrate measured after 60 mins by ADP-Glo kinase assay
Chain of Mitogen-activated protein kinase kinase kinase 14 (Q99558 whole entry, the tested form may be a part): as the sequence (Q99558 whole entry S549D, the tested form may be a part) above, with D549S counted along it

[21] = target: Platelet-derived growth factor receptor alpha (Homo sapiens, UniProt P16234); assay: Inhibition of wild-type PDGFR-alpha (unknown origin)
Chain of Platelet-derived growth factor receptor alpha (P16234 whole entry): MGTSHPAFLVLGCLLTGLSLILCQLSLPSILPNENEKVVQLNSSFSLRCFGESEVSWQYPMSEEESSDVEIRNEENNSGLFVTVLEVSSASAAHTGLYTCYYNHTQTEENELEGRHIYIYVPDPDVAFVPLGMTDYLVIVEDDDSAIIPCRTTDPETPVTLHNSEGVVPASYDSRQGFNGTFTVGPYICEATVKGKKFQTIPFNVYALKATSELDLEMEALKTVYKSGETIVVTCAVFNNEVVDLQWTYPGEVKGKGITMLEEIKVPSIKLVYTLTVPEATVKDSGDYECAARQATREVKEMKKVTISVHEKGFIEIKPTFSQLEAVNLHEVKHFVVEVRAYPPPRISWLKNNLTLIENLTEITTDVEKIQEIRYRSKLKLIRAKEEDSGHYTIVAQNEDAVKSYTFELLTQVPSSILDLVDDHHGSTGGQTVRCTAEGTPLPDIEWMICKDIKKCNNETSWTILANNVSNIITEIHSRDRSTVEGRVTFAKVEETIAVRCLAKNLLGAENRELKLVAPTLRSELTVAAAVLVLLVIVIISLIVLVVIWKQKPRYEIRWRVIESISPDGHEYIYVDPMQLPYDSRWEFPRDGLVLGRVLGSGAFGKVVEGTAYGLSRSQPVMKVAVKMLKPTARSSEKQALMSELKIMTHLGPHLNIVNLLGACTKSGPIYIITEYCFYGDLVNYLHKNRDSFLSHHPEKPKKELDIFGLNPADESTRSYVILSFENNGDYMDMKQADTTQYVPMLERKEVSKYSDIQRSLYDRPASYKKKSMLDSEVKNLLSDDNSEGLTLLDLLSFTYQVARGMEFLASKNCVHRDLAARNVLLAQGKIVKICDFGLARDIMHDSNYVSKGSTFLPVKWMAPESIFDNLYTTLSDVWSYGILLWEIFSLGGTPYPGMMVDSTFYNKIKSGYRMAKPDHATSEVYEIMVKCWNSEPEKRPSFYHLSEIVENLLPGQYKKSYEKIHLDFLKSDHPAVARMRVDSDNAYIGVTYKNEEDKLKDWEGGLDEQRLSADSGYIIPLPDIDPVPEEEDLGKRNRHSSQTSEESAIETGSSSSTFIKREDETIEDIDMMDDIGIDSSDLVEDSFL

[22] = Stability in human liver microsomes at 1 uM in absence of NADPH cofactor; assay type: ADME, microsome
[23] = target: Serine/threonine-protein kinase B-raf (Homo sapiens, UniProt P15056); assay: Inhibition of wild-type B-RAF (unknown origin)
[24] = target: Homeodomain-interacting protein kinase 1 (Homo sapiens, UniProt Q86Z02); assay: Inhibition of HIPK1 (unknown origin)
Chain of Homeodomain-interacting protein kinase 1 (Q86Z02 whole entry): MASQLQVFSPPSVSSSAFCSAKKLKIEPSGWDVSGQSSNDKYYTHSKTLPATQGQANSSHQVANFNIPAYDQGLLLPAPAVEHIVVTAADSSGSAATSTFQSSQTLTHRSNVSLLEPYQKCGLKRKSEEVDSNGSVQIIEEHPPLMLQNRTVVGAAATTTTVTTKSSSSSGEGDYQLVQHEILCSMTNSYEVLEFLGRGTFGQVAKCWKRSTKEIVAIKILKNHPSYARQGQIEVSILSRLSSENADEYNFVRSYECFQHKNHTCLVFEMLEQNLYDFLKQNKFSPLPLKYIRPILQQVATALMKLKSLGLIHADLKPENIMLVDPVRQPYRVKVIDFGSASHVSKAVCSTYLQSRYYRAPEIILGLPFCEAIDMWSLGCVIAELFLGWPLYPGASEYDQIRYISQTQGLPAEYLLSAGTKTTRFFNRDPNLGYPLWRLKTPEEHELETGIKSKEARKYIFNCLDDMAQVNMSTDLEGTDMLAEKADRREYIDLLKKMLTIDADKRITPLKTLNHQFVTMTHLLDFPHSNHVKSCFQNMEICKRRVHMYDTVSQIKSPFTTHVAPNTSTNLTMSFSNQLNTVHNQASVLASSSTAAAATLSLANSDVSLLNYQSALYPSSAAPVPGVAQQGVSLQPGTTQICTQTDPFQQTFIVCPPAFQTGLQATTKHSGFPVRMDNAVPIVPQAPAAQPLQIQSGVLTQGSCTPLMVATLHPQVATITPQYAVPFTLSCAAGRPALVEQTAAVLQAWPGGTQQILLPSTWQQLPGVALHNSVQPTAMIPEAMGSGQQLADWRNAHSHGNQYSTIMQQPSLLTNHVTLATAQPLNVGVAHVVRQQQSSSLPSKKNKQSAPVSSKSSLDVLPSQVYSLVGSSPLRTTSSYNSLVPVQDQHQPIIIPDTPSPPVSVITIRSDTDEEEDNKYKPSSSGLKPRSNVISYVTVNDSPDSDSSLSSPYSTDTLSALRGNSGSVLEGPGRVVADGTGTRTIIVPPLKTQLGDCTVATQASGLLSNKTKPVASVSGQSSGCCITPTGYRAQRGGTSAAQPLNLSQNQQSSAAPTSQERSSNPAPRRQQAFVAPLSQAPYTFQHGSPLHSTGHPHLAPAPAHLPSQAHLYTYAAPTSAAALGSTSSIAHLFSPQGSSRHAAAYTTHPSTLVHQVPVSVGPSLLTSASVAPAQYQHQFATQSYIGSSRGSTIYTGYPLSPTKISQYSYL

[25] = Cytotoxicity against human SKBR3 cells assessed as cell viability at 100 uM after 6 hrs by CellTiter Glo luminescent assay relative to control; assay type: cell-based, SK-BR-3; settings: read-out: Activity
Procedure, shortened: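 Cells seeded at 5 x 10^3 per well and exposed for 6 h to the compound (10, 25, 50 or 100 µM) or to DMSO vehicle. Viability was read as intracellular ATP by CellTiter Glo luminescence.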

[26] = target: 5'-AMP-activated protein kinase catalytic subunit alpha-1 (Homo sapiens, UniProt Q13131); assay: Inhibition of AMPK alpha1 (unknown origin) (1 to 550 residues)
[27] = target: Casein kinase II subunit alpha (Homo sapiens, UniProt P68400); assay: Inhibition of CK2-alpha1 (unknown origin)
Chain of Casein kinase II subunit alpha (P68400 whole entry): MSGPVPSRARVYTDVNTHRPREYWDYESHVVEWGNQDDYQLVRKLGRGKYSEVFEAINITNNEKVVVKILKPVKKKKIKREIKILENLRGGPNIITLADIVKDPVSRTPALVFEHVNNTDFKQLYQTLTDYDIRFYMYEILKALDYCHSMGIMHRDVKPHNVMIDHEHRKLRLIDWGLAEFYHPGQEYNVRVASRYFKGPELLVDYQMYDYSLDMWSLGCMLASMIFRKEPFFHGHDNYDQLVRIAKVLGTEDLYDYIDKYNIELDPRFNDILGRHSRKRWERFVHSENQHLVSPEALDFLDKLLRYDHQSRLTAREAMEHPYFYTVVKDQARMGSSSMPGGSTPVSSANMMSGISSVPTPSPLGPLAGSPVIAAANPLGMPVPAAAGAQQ

[28] = target: Interleukin-1 receptor-associated kinase 4 (Homo sapiens, UniProt Q9NWZ3); assay: Inhibition of untagged IRAK4 (unknown origin)

SMILES: CC(=O)n1nc(C)c(-c2ccc(Cl)c(Cl)c2)c1N
- IC50 [1]: > 100 µM
- IC50 [2]: > 100 µM
- inhibition [3]: inactive
- IC50 [4]: > 100 µM
- IC50 [5]: > 100 µM
- IC50 (Ephrin type-A receptor 6): > 100 µM
- IC50 [6]: > 100 µM
- IC50 [7]: > 100 µM
- IC50 [8]: > 100 µM
- IC50 [9]: > 100 µM
- IC50 [10]: > 100 µM
- IC50 [11]: > 100 µM
- IC50 [12]: > 100 µM
- IC50 [13]: > 100 µM
- IC50 [14]: > 100 µM
- IC50 [15]: > 100 µM
- IC50 [16]: > 100 µM
- IC50 [17]: > 100 µM
- remaining at 1 µM [18]: 1%
- IC50 [19]: > 100 µM
- IC50 [20]: 8.4 µM
- IC50 [21]: > 100 µM
- Stability [22]: Unstable
- IC50 [23]: > 100 µM
- IC50 [24]: > 100 µM
- viability at 6 h, 100 µM [25]: ≥ 80%
- IC50 [26]: > 100 µM
- IC50 [27]: > 100 µM
- IC50 [28]: > 100 µM
